The record followed here is PubChem BioAssay AID602169 (The Scripps Research Institute Molecular Screening Center, 2012).

For orientation: inhibition means the share of the control response that was lost under treatment.

The structures appear in SMILES notation. Calls of active or inactive are those of the source.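 The calls were made as follows: active = luciferase reporter signal inhibited by 20% or more; inactive = inhibition below 20%.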

This assay deals with BG1Luc4E2 ER-luciferase reporter inhibition, 24 h. Briefly: inhibitors of ER-driven luciferase reporter, late-stage follow-up, counter-screen for AHR activator project, BG1Luc4E2 ovarian carcinoma cells, luminescence (AID 602169). The following applies: at 10 µM; hits give high values. The method in brief: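 Material: BG1Luc4E2 human ovarian carcinoma cells with stable ERE-driven firefly luciferase; medium: phenol red-free DMEM with charcoal-stripped FBS; probe or stimulus: estradiol 17β stimulus; dosing: 10 µM, single concentration; incubation: 5-day estrogen depletion, then 24 h compound exposure at 37 °C; signal: luciferase luminescence after lysis; replication: triplicates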
`CN1CCN(CCCNC(=O)c2cc3c(-c4ccc(Cl)cc4)nn(C)c3s2)CC1`: the inhibition is 0% (inactive).

For the molecule `Cc1c(-c2ccn[nH]2)cc(NC(=O)c2ccc(Cl)cc2)c(=O)n1N`, the inhibition was 1% (inactive).

On to `CCOC(=O)Cc1cc(-c2ccc(O)cc2)nc2ccc3ccccc3c12`, for which the inhibition was 28%.

For `CCC(=O)Nc1cc(OC)c(NC(=O)c2ccccc2)cc1OC`, the inhibition was 1% (inactive).

For `Cn1c(N)c(C(=O)Nc2ccccc2F)sc1=S`, the inhibition is 5% (inactive).

For `COc1cc2ccccc2cc1C(=O)Nc1ccc(C)cc1`, the inhibition is 40%.

Turning to `Cc1csc(SCC(=O)Nc2ccc(Cl)cn2)n1`, the inhibition is 0% (inactive).

As for `COC(=O)c1ccccc1NC(=O)Cn1ccnc1`, the inhibition was 3% (inactive).

For the molecule `COc1ccccc1NC(=O)c1ccc2c(c1)nnn2C`, the inhibition was 0% (inactive).

For the molecule `COc1ccccc1NC(=O)c1ccc(C(=O)Nc2ccccc2OC)nc1`, the inhibition is 0% (inactive).

On to `COc1ccc(NC(=O)c2cccc3c(Br)cccc23)cc1`, for which the inhibition was 31%.

On to `O=C(CN1CCOCC1)Nc1nc2ccc([N+](=O)[O-])cc2s1`, for which the inhibition is 11% (inactive).

On to `COc1ccccc1C(=O)Nc1ccc(N2CCCCC2)cc1`, for which the inhibition is 47%.

In the case of `COc1ccc(C(=O)Nc2cc(OC)c(NC(=O)c3ccco3)cc2OC)cc1`, the inhibition is 0% (inactive).

`CCCC(=O)Nc1nn(C)c2nc3cc(C)ccc3cc12`: the inhibition was 0% (inactive).

`Cc1cc(Nc2ccc(Br)cc2)n2nc(C)nc2n1`: the inhibition was 0% (inactive).

Regarding `O=C1c2ccccc2-c2nc3ccccc3nc21`, the inhibition is 34%.

`Cc1ccc(Nc2ncccc2C(N)=O)cc1`: the inhibition is 24%.

Consider `CCOc1ccc(-c2cc(C)n3nc(C(N)=O)cc3n2)cc1`, for which the inhibition was 0% (inactive).

On to `Cc1ccccc1-c1nc(-c2cccnc2)no1`, for which the inhibition was 22%.

As for `COc1ccccc1NC(=O)Nc1cccnc1`, the inhibition was 3% (inactive).

Turning to `CN(C)c1nc(N)nc(-c2nc3ccccc3s2)n1`, the inhibition is 44%.

Take `Cc1ccc(-c2cc(-c3cccs3)[nH]n2)c(O)c1`: the inhibition was 20%.

`CCOc1ccccc1NC(=O)c1ccc2nccnc2c1`: the inhibition was 8% (inactive).

With `O=C(Nc1cccc(Cl)c1)c1cccnn1`, the inhibition was 2% (inactive).

As to `Cc1nnc(N2C(=O)c3cccc4c([N+](=O)[O-])ccc(c34)C2=O)s1`, the inhibition was 0% (inactive).

Regarding `Cn1c(C(=O)N2CCC(C(N)=O)CC2)cc2cc(Cl)ccc21`, the inhibition was 4% (inactive).

In the case of `CC(=O)c1ccc(NC(=O)c2cc(Cl)nc3ccccc23)cc1`, the inhibition is 2% (inactive).

In the case of `Cc1nc(N)nc(Nc2ccc(Cl)cc2)c1Br`, the inhibition was 7% (inactive).

For the molecule `COc1ccc(Cl)cc1C(=O)Nc1ccc(N(C)C(C)=O)cc1`, the inhibition is 2% (inactive).

For `O=C(Nc1ccon1)c1cnc2sccn2c1=O`, the inhibition was 34%.

As for `COc1cc2c(cc1NC(=O)Nc1ccc(C)cc1)oc1ccccc12`, the inhibition is 5% (inactive).

As to `CCOc1ccc(NC(=O)c2cc3ccccc3cc2OC)cc1`, the inhibition is 5.3% (inactive).
